The source made the active and inactive calls. No cut-off for these calls is given here.
Key:
SH-SY5Y [1] = experiment: Cytotoxicity against human SH-SY5Y cells at 10 uM; assay type: toxicity, cell-based
Procedure, shortened: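 SH-SY5Y differentiated to neuron-like phenotype with 10 μM all-trans retinoic acid for 48 h, 20 000 cells/well, then exposed to compound for 72 h (DMSO ≤0.5 %). Propidium iodide exclusion fluorescence; dead-cell proportion expressed relative to Triton X-100 (1 %, 1 min) lysed control.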

SH-SY5Y [2] = experiment: Potentiation of MPP+ induced toxicity in human SH-SY5Y cells assessed as increase in cell death at 10 uM; assay type: cell-based
Procedure, shortened: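 Neuron-like SH-SY5Y co-treated for 24 h with 5 mM MPP+, compound and CB2 inverse agonist AM630 or antagonist SR144528 at 0.1, 1 or 10 μM; CB2 ligands also tested alone and with MPP+; cell death read-out; triplicates on three independent days.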

SH-SY5Y [3] = experiment: Inhibition of MPP+ induced mitochondrial superoxide radical production in human SH-SY5Y cells at 10 uM incubated for 24 hrs by MitoSOX staining based microplate reader assay (reference value: 100%); assay type: functional
Procedure, shortened: (§1)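 Neuron-like SH-SY5Y (20 000 cells/well) co-treated with 5 mM MPP+ and compound for 24 h; plates centrifuged, medium replaced by 5 μM MitoSOX in HBSS, 30 min at 37 °C, fluorescence 500/580 nm; MPP+ signal set to 100 %; triplicates on at least four independent days.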

SH-SY5Y [4] = experiment: Cytotoxicity against human SH-SY5Y cells assessed as cell death at 10 uM incubated for 72 hrs by propidium iodide staining based fluorescence assay; assay type: toxicity
Procedure, shortened: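 SH-SY5Y differentiated to neuron-like phenotype with 10 μM all-trans retinoic acid for 48 h, 20 000 cells/well. Compounds from DMSO stocks (DMSO ≤0.5 %) added, then 72 h exposure. Control wells lysed with 1 % Triton X-100 for 1 min, then all wells stained with propidium iodide for fluorescence read-out. Dead-cell proportion expressed relative to Triton X-100-treated control.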

SH-SY5Y [5] = experiment: Neuroprotective activity against ATRA-differentiated and 3-NPA induced cell death in human SH-SY5Y cells assessed as cell death at 0.1 uM incubated for 48 hrs by propidium iodide staining based fluorescence assay (reference value: 100%); assay type: functional
Procedure, shortened: (§2)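 ATRA-differentiated SH-SY5Y co-treated with compound and 20 mM 3-nitropropionic acid for 48 h; cell death by propidium iodide fluorescence, 3-NPA-treated signal set to 100 %.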

SH-SY5Y [6] = experiment: Neuroprotective activity against ATRA-differentiated and 3-NPA induced cell death in human SH-SY5Y cells assessed as cell death at 1 uM incubated for 48 hrs by propidium iodide staining based fluorescence assay (reference value: 100%); assay type: functional; procedure, shortened: as §2
SH-SY5Y [7] = experiment: Neuroprotective activity against ATRA-differentiated and 3-NPA induced cell death in human SH-SY5Y cells assessed as cell death at 10 uM incubated for 48 hrs by propidium iodide staining based fluorescence assay (reference value: 100%); assay type: functional; procedure, shortened: as §2
SH-SY5Y [8] = experiment: Neuroprotective activity against ATRA-differentiated and MPP+ induced cell death in human SH-SY5Y cells assessed as cell death at 0.1 uM incubated for 24 hrs by propidium iodide staining based fluorescence assay (reference value: 100%); assay type: functional
Procedure, shortened: (§3)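 ATRA-differentiated SH-SY5Y co-treated with compound and 5 mM MPP+ for 24 h; cell death by propidium iodide fluorescence, MPP+-treated signal set to 100 %.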

SH-SY5Y [9] = experiment: Neuroprotective activity against ATRA-differentiated and MPP+ induced cell death in human SH-SY5Y cells assessed as cell death at 1 uM incubated for 24 hrs by propidium iodide staining based fluorescence assay (reference value: 100%); assay type: functional; procedure, shortened: as §3
SH-SY5Y [10] = experiment: Neuroprotective activity against ATRA-differentiated and MPP+ induced cell death in human SH-SY5Y cells assessed as cell death at 10 uM incubated for 24 hrs by propidium iodide staining based fluorescence assay (reference value: 100%); assay type: functional; procedure, shortened: as §3
SH-SY5Y [11] = experiment: Neuroprotective activity against ATRA-differentiated and MPP+ induced cell death in human SH-SY5Y cells assessed as cell death at 10 uM by LDH release assay (reference value: 100%); assay type: functional
Procedure, shortened: (§4)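 ATRA-differentiated SH-SY5Y co-treated with 5 mM MPP+ and compound; cell death by commercial LDH release kit; MPP+ value set to 100 %; triplicates on at least three independent days.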

SH-SY5Y [12] = experiment: Neuroprotective activity against MPP+ induced cell death in human SH-SY5Y cells assessed as cell death at 10 uM by YOPRO-1 staining based assay; assay type: functional
Procedure, shortened: (§5)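 Neuron-like SH-SY5Y co-treated with compound and 5 mM MPP+ for 24 h; centrifuged at 500 × g, medium replaced by 1 μM YO-PRO1 in PBS for 15 min at room temperature; fluorescence 488/530 nm; MPP+ signal set to 100 %; triplicates on at least three independent days.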

SH-SY5Y [13] = experiment: Neuroprotective activity against MPP+ induced cell death in human SH-SY5Y cells assessed as cell death at 10 uM incubated for 24 hrs by Cas-3, 7 staining based assay; assay type: functional
Procedure, shortened: (§6)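 Caspase-3/7 activation with Ac-DEVD-AFC substrate after 24 h co-treatment of neuron-like SH-SY5Y with compound and 5 mM MPP+; MPP+ signal set to 100 %; triplicates on at least three independent days.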

SH-SY5Y [14] = experiment: Inhibition of MPP+ induced superoxide radical production in human SH-SY5Y cells at 10 uM incubated for 24 hrs by microplate reader assay (reference value: 100%); assay type: functional
Procedure, shortened: (§7)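 Neuron-like SH-SY5Y co-treated with 5 mM MPP+ and compound for 24 h; centrifuged at 500 × g, medium replaced with 10 μM dihydroethidium in PBS for 30 min, fluorescence 500/580 nm; MPP+ signal set to 100 %; triplicates on at least four independent days.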

SH-SY5Y [15] = experiment: Inhibition of MPP+ induced mitochondrial depolarization in human SH-SY5Y cells at 0.1 uM incubated for 2 hrs by JC10 staining based confocal laser scanning microscopy; assay type: functional
Procedure, shortened: (§8)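 ATRA-differentiated SH-SY5Y co-treated with 5 mM MPP+ and compound for 2 h; mitochondrial membrane potential by JC10 ratiometric red/green signal (plate) and confocal imaging of JC10-stained cells (50 000 cells/well slides); DMSO control set to 100 %; triplicates on three independent days.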

SH-SY5Y [16] = experiment: Inhibition of MPP+ induced mitochondrial depolarization in human SH-SY5Y cells at 1 uM incubated for 2 hrs by JC10 staining based confocal laser scanning microscopy; assay type: functional; procedure, shortened: as §8
Acetylcholinesterase = Acetylcholinesterase (Electrophorus electricus, UniProt O42275); experiment: Inhibition of electric eel AChE using acetylthiocholine as substrate by Ellman's method
Cholinesterase = Cholinesterase (Equus caballus, UniProt P81908); experiment: Inhibition of equine serum BChE using butyrylthiocholine as substrate by Ellman's method
Procedure, shortened: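 Equine serum BChE (0.2 U/mL final) with 40 μM butyrylthiocholine and 100 μM DTNB, modified Ellman spectrophotometry; compounds from DMSO diluted in water, five inhibitor concentrations; IC50 from regression of v0/vi versus inhibitor concentration; triplicate.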

[17] = Selectivity index, ratio of IC50 for electric eel AChE to IC50 for equine serum BChE
Procedure, shortened: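 Ratio of IC50 values from modified Ellman spectrophotometric assays with electric eel AChE and equine serum BChE. Each used enzyme at 0.2 U/mL final, acetylthiocholine or butyrylthiocholine at 40 μM, and DTNB at 100 μM. Inhibitors were dissolved in DMSO, diluted in water, and tested at five concentrations in triplicate. IC50 came from regression of v0/vi against inhibitor concentration.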

SH-SY5Y [18] = experiment: Neuroprotective activity against ATRA-differentiated and MPP+ induced cell death in human SH-SY5Y cells assessed as cell death at 1 uM by LDH release assay (reference value: 100%); assay type: functional; procedure, shortened: as §4
SH-SY5Y [19] = experiment: Neuroprotective activity against MPP+ induced cell death in human SH-SY5Y cells assessed as cell death at 1 uM by YOPRO-1 staining based assay; assay type: functional; procedure, shortened: as §5
SH-SY5Y [20] = experiment: Neuroprotective activity against MPP+ induced cell death in human SH-SY5Y cells assessed as cell death at 1 uM incubated for 24 hrs by Cas-3, 7 staining based assay; assay type: functional; procedure, shortened: as §6
SH-SY5Y [21] = experiment: Inhibition of MPP+ induced superoxide radical production in ATRA-differentiated human SH-SY5Y cells at 1 uM incubated for 24 hrs by MitoSOX staining based confocal laser scanning microscopy; assay type: functional, cell-based
Procedure, shortened: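 50 000 cells seeded on chamber slides, ATRA-differentiated, co-treated with 5 mM MPP+ and compound for 24 h, then stained with MitoSOX and imaged by confocal laser-scanning microscopy (63× objective).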

SH-SY5Y [22] = experiment: Inhibition of MPP+ induced superoxide radical production in human SH-SY5Y cells at 1 uM incubated for 24 hrs by microplate reader assay (reference value: 100%); assay type: functional; procedure, shortened: as §7
SH-SY5Y [23] = experiment: Inhibition of MPP+ induced mitochondrial superoxide radical production in human SH-SY5Y cells at 0.1 to 10 uM incubated for 24 hrs by MitoSOX staining based microplate reader assay; assay type: functional, cell-based; conditions: dose 0.1-10 µM; procedure, shortened: as §1

Acetylcholinesterase, sequence (O42275 whole entry): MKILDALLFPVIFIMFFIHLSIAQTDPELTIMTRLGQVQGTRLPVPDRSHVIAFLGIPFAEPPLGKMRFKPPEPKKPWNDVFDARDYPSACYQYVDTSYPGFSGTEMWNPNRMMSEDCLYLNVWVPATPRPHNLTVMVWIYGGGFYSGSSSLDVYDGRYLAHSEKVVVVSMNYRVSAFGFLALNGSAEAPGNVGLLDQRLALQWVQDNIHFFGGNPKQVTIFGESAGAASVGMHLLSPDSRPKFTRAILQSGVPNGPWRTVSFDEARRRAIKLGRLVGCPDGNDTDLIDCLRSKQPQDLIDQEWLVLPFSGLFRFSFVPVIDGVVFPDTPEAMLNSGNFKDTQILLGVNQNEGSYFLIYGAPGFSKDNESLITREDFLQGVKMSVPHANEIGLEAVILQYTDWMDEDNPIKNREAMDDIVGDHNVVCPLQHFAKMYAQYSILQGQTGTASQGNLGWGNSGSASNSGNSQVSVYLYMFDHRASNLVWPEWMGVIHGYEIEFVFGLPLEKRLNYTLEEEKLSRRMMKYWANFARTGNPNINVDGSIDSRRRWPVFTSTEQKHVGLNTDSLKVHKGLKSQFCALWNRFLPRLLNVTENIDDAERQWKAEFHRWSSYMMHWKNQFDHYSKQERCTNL
Cholinesterase, sequence (P81908 whole entry): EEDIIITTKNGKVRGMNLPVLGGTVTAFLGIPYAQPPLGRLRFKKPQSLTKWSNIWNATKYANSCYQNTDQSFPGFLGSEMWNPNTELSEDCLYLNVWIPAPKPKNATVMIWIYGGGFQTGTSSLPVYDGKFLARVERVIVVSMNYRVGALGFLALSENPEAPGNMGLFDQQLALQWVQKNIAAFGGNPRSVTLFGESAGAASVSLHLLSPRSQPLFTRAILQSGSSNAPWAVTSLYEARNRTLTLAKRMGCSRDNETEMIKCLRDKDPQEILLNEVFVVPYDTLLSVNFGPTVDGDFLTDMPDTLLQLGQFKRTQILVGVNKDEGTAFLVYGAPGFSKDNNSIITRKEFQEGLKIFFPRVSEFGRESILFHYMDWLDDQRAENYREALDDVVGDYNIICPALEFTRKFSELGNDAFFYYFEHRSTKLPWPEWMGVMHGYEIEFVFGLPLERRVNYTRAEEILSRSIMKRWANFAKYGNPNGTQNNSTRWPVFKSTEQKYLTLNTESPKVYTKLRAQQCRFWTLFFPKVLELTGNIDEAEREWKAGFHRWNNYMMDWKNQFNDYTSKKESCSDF

Structure (SMILES) | Activity (SH-SY5Y [4]) [%] | Activity (SH-SY5Y [5]) [%] | Activity (SH-SY5Y [6]) [%] | Activity (SH-SY5Y [7]) [%] | Activity (SH-SY5Y [8]) [%] | Activity (SH-SY5Y [9]) [%] | Activity (SH-SY5Y [10]) [%] | inhibition at 1 µM (SH-SY5Y [16]) [%] | IC50 (Acetylcholinesterase) [µM] | IC50 (Cholinesterase) [µM] | Ratio IC50 [17] | also measured
Cc1ccc(Cn2nc(C(=O)N[C@@H]3C(C)(C)[C@@H]4CC[C@@]3(C)C4)cc2-c2ccc(Cl)c(C)c2)cc1 | – | – | – | – | – | – | – | – | – | – | – | Activity (SH-SY5Y [1]): Non-Toxic; Activity (SH-SY5Y [2]): Toxic
Brc1ccc2nc3c(n2c1)C1(CCCCC1)Nc1ccccc1-3 | 12.3 | 97.7 | 88.4 | 59.5 | 94.8 | 56.5 | 33.9 | 100 | 20 | 19.6 | 1.02 | inhibition at 10 µM (SH-SY5Y [3]): 58.8%; Activity (SH-SY5Y [11]): 64.7%; Activity (SH-SY5Y [12]): 58%; Activity (SH-SY5Y [13]): 55.8%; inhibition at 10 µM (SH-SY5Y [14]): 65.6%; inhibition at 0.1 µM (SH-SY5Y [15]): 91.7%
COc1ccc(C(=O)c2c(C)n(CCN3CCOCC3)c3cc(I)ccc23)cc1 | – | – | – | – | – | – | – | – | – | – | – | Activity (SH-SY5Y [1]): Toxic; Activity (SH-SY5Y [2]): > 12%
Brc1ccc2nc3c(n2c1)C1(CCCC1)Nc1ccccc1-3 | 12.2 | 78.4 | 63.9 | 59.7 | 66.4 | 31.8 | 27.5 | 78.5 | 27 | 10.7 | 2.51 | inhibition at 10 µM (SH-SY5Y [3]): 41.3%; Activity (SH-SY5Y [11]): 51.9%; Activity (SH-SY5Y [18]): 58.5%; Activity (SH-SY5Y [12]): 43.5%; Activity (SH-SY5Y [19]): 47.3%; Activity (SH-SY5Y [20]): 49.4%; Activity (SH-SY5Y [13]): 72.6%; inhibition at 10 µM (SH-SY5Y [14]): 52.2%; inhibition (SH-SY5Y [21]): Active
Cc1ccn2c3c(nc2c1)-c1ccccc1NC31CCCCC1 | 11.4 | 75.5 | 62.6 | 55.2 | 60.8 | 38.2 | 75 | 100 | 16.4 | 10.4 | 1.57 | Activity (SH-SY5Y [18]): 65.4%; Activity (SH-SY5Y [19]): 58.1%; Activity (SH-SY5Y [20]): 52.6%; inhibition at 1 µM (SH-SY5Y [22]): 67.1%; inhibition (SH-SY5Y [23]): inactive; inhibition at 0.1 µM (SH-SY5Y [15]): 78.7%
Cc1cccn2c3c(nc12)-c1ccccc1NC31CCCCCC1 | 9.3 | 83.8 | 71 | 60.3 | 67.2 | 38.8 | 91.4 | – | – | – | – | –
Cc1ccn2c3c(nc2c1)-c1ccccc1NC31CCCC1 | 10.4 | 86.9 | 59 | 48.6 | 73.1 | 31.9 | 68.9 | – | – | – | – | –
CC1CCC2(CC1)Nc1ccccc1-c1nc3ccc(Br)cn3c12 (centres undefined) | 9.3 | 92.1 | 71.3 | 64 | 74.2 | 52.3 | 126.5 | – | – | – | – | –
